# Source: ChEMBL document CHEMBL1781959, “Synthesis and in vitro antitumor activity of substituted quinazoline and quinoxaline derivatives: search for anticancer agent” (Eur J Med Chem, 2011)
# Key:
# Assay type in all cases: functional
# RXF 393 = test: Anticancer activity against human RXF393 cells assessed as cell growth promotion at 10^-5 M after 48 hrs by SRB assay relative to control
# MOLT-4 = test: Anticancer activity against human MOLT4 cells assessed as cell growth promotion at 10^-5 M after 48 hrs by SRB assay relative to control
# ACHN = test: Anticancer activity against human ACHN cells assessed as cell growth promotion at 10^-5 M after 48 hrs by SRB assay relative to control
# UACC-257 = test: Anticancer activity against human UACC257 cells assessed as cell growth promotion at 10^-5 M after 48 hrs by SRB assay relative to control
# NCI/ADR-RES = test: Anticancer activity against human NCI/ADR-RES cells assessed as cell growth promotion at 10^-5 M after 48 hrs by SRB assay relative to control
# MDA-MB-435 = test: Anticancer activity against human MDA-MB-435 cells assessed as cell growth promotion at 10^-5 M after 48 hrs by SRB assay relative to control
# COLO 205 = test: Anticancer activity against human COLO205 cells assessed as cell growth promotion at 10^-5 M after 48 hrs by SRB assay relative to control
# SN12C = test: Anticancer activity against human SN12C cells assessed as cell growth promotion at 10^-5 M after 48 hrs by SRB assay relative to control
# KM12 = test: Anticancer activity against human KM12 cells assessed as cell growth promotion at 10^-5 M after 48 hrs by SRB assay relative to control
# UACC-62 = test: Anticancer activity against human UACC62 cells assessed as cell growth promotion at 10^-5 M after 48 hrs by SRB assay relative to control
# U-251 = test: Anticancer activity against human U251 cells assessed as cell growth promotion at 10^-5 M after 48 hrs by SRB assay relative to control
# SF-539 = test: Anticancer activity against human SF539 cells assessed as cell growth promotion at 10^-5 M after 48 hrs by SRB assay relative to control
# DU-145 = test: Anticancer activity against human DU145 cells assessed as cell growth promotion at 10^-5 M after 48 hrs by SRB assay relative to control
# HL-60(TB) = test: Anticancer activity against human HL-60(TB) cells assessed as cell growth promotion at 10^-5 M after 48 hrs by SRB assay relative to control
# How it was run: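 NCI-60 single-dose screen: compound at 10^-5 M, 48 h at 37 °C, 5% CO2; cells grown in RPMI 1640 with 5% FBS and 2 mM L-glutamine, pre-incubated 24 h before dosing. Adherent cells fixed with cold TCA; endpoint is sulforhodamine B protein staining. Percent growth of treated cells is reported relative to untreated control.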
# CAKI-1 = test: Anticancer activity against human Caki1 cells assessed as cell growth promotion at 10^-5 M after 48 hrs by SRB assay relative to control
# EKVX = test: Anticancer activity against human EKVX cells assessed as cell growth promotion at 10^-5 M after 48 hrs by SRB assay relative to control
# NCI-H23 = test: Anticancer activity against human NCI-H23 cells assessed as cell growth promotion at 10^-5 M after 48 hrs by SRB assay relative to control
# M14 = test: Anticancer activity against human M14 cells assessed as cell growth promotion at 10^-5 M after 48 hrs by SRB assay relative to control
# UO-31 = test: Anticancer activity against human UO31 cells assessed as cell growth promotion at 10^-5 M after 48 hrs by SRB assay relative to control
# PC-3 = test: Anticancer activity against human PC3 cells assessed as cell growth promotion at 10^-5 M after 48 hrs by SRB assay relative to control
# SK-MEL-5 = test: Anticancer activity against human SK-MEL-5 cells assessed as cell growth promotion at 10^-5 M after 48 hrs by SRB assay relative to control
# SR = test: Anticancer activity against human SR cells assessed as cell growth promotion at 10^-5 M after 48 hrs by SRB assay relative to control
# [1] = Anticancer activity against human […] cells assessed as cell growth promotion at 10^-5 M after 48 hrs by SRB assay relative to control
# HCT-15 = test: Anticancer activity against human HCT15 cells assessed as cell growth promotion at 10^-5 M after 48 hrs by SRB assay relative to control
# MDA-MB-231 = test: Anticancer activity against human MDA-MB-231 cells assessed as cell growth promotion at 10^-5 M after 48 hrs by SRB assay relative to control
# SF-268 = test: Anticancer activity against human SF268 cells assessed as cell growth promotion at 10^-5 M after 48 hrs by SRB assay relative to control
# HCC 2998 = test: Anticancer activity against human HCC2998 cells assessed as cell growth promotion at 10^-5 M after 48 hrs by SRB assay relative to control
# A549 = test: Anticancer activity against human A549 cells assessed as cell growth promotion at 10^-5 M after 48 hrs by SRB assay relative to control
# MDA-MB-468 = test: Anticancer activity against human MDA-MB-468 cells assessed as cell growth promotion at 10^-5 M after 48 hrs by SRB assay relative to control
# OVCAR-3 = test: Anticancer activity against human OVCAR3 cells assessed as cell growth promotion at 10^-5 M after 48 hrs by SRB assay relative to control
# NCI-H226 = test: Anticancer activity against human NCI-H226 cells assessed as cell growth promotion at 10^-5 M after 48 hrs by SRB assay relative to control
# SNB-19 = test: Anticancer activity against human SNB19 cells assessed as cell growth promotion at 10^-5 M after 48 hrs by SRB assay relative to control
# K562 = test: Anticancer activity against human K562 cells assessed as cell growth promotion at 10^-5 M after 48 hrs by SRB assay relative to control
# MCF7 = test: Anticancer activity against human MCF7 cells assessed as cell growth promotion at 10^-5 M after 48 hrs by SRB assay relative to control
# 786-0 = test: Anticancer activity against human 786-0 cells assessed as cell growth promotion at 10^-5 M after 48 hrs by SRB assay relative to control
# HCT-116 = test: Anticancer activity against human HCT116 cells assessed as cell growth promotion at 10^-5 M after 48 hrs by SRB assay relative to control
# SK-MEL-28 = test: Anticancer activity against human SK-MEL-28 cells assessed as cell growth promotion at 10^-5 M after 48 hrs by SRB assay relative to control
# OVCAR-5 = test: Anticancer activity against human OVCAR5 cells assessed as cell growth promotion at 10^-5 M after 48 hrs by SRB assay relative to control
# LOX IMVI = test: Anticancer activity against human LOXIMVI cells assessed as cell growth promotion at 10^-5 M after 48 hrs by SRB assay relative to control
# Malme-3M = test: Anticancer activity against human MALME-3M cells assessed as cell growth promotion at 10^-5 M after 48 hrs by SRB assay relative to control
# HOP-62 = test: Anticancer activity against human HOP62 cells assessed as cell growth promotion at 10^-5 M after 48 hrs by SRB assay relative to control
# OVCAR-8 = test: Anticancer activity against human OVCAR8 cells assessed as cell growth promotion at 10^-5 M after 48 hrs by SRB assay relative to control
# TK-10 = test: Anticancer activity against human TK10 cells assessed as cell growth promotion at 10^-5 M after 48 hrs by SRB assay relative to control
# NCI-H322M = test: Anticancer activity against human NCI-H322M cells assessed as cell growth promotion at 10^-5 M after 48 hrs by SRB assay relative to control
# SF-295 = test: Anticancer activity against human SF295 cells assessed as cell growth promotion at 10^-5 M after 48 hrs by SRB assay relative to control
# IGROV-1 = test: Anticancer activity against human IGROV1 cells assessed as cell growth promotion at 10^-5 M after 48 hrs by SRB assay relative to control
# HT-29 = test: Anticancer activity against human HT-29 cells assessed as cell growth promotion at 10^-5 M after 48 hrs by SRB assay relative to control
# CCRF-CEM = test: Anticancer activity against human CCRF-CEM cells assessed as cell growth promotion at 10^-5 M after 48 hrs by SRB assay relative to control
structure (smiles),measurement,setting,value
Brc1cccc(/C=C/c2nc3ccccc3nc2SCc2nc3ccccc3[nH]2)c1,Activity,RXF 393,105%
same,Activity,MOLT-4,84.4%
same,Activity,ACHN,102%
same,Activity,UACC-257,93.79%
same,Activity,NCI/ADR-RES,89.75%
same,Activity,MDA-MB-435,90.95%
same,Activity,COLO 205,119%
same,Activity,SN12C,88.36%
same,Activity,KM12,90.27%
same,Activity,UACC-62,79.86%
same,Activity,U-251,90.27%
same,Activity,SF-539,101%
same,Activity,DU-145,97.76%
same,Activity,HL-60(TB),96.53%
same,Activity,CAKI-1,69.32%
same,Activity,EKVX,79.01%
same,Activity,NCI-H23,93.86%
same,Activity,M14,102%
same,Activity,UO-31,63.7%
same,Activity,PC-3,125%
same,Activity,SK-MEL-5,96.24%
same,Activity,SR,97.29%
same,Activity,[1],108%
same,Activity,HCT-15,101%
same,Activity,MDA-MB-231,93.29%
same,Activity,SF-268,94.82%
same,Activity,HCC 2998,99.44%
same,Activity,A549,100%
same,Activity,MDA-MB-468,101%
same,Activity,OVCAR-3,92.52%
same,Activity,NCI-H226,96.35%
same,Activity,SNB-19,94.19%
same,Activity,K562,79.2%
same,Activity,MCF7,61.74%
same,Activity,786-0,95.67%
same,Activity,HCT-116,78.83%
same,Activity,SK-MEL-28,86.57%
same,Activity,OVCAR-5,94.9%
same,Activity,LOX IMVI,91.83%
same,Activity,Malme-3M,86.98%
same,Activity,HOP-62,97.73%
same,Activity,OVCAR-8,97.32%
same,Activity,TK-10,103%
same,Activity,NCI-H322M,95.01%
same,Activity,SF-295,100%
same,Activity,IGROV-1,101%
same,Activity,HT-29,94.19%
same,Activity,CCRF-CEM,99.77%
